For experiment [1], the target named is T1, 5-hydroxytryptamine receptor 2A (Homo sapiens, UniProt P28223). The experiment can be described thus: Displacement of [3H]DOI from human recombinant 5HT2A receptor expressed in HEK293 cells by scintillation counting. The experiment is classed as cell-based. The note with it: in the assay text read “[125I]DOI” for “[3H]DOI”. The essentials: (§1)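 Crude membranes (5-25 μg protein) from HEK293 cells stably expressing human 5-HT2A or 5-HT2C. Radioligand [125I]DOI at 0.5 nM final; 10 μM cold DOI defines nonspecific binding. Buffer 20 mM HEPES pH 7.4, 10 mM MgCl2; 1 h at room temperature. Eight concentrations (1 pM–10 μM), each in triplicate. Vacuum filtration on GF/C, Tris wash, scintillation counting; pKi.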
T1 sequence (P28223 whole entry): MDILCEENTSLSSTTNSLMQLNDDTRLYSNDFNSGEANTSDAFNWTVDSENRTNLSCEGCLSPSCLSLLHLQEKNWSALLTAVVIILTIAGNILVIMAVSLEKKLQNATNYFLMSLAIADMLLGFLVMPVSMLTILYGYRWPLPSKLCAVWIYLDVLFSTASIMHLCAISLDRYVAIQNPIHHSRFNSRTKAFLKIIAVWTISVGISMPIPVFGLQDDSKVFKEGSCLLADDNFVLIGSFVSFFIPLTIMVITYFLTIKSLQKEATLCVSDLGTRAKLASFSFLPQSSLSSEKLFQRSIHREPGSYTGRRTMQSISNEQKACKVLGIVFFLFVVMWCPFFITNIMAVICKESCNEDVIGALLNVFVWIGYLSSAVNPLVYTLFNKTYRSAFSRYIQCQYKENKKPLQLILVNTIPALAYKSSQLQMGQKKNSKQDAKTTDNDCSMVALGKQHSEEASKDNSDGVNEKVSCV
Background: Loss of bound radioactivity is the signal in a displacement assay; it reports binding, not function.

Experiment [2] addresses T2, 5-hydroxytryptamine receptor 2C (Homo sapiens, UniProt P28335).
T2 sequence (P28335 whole entry): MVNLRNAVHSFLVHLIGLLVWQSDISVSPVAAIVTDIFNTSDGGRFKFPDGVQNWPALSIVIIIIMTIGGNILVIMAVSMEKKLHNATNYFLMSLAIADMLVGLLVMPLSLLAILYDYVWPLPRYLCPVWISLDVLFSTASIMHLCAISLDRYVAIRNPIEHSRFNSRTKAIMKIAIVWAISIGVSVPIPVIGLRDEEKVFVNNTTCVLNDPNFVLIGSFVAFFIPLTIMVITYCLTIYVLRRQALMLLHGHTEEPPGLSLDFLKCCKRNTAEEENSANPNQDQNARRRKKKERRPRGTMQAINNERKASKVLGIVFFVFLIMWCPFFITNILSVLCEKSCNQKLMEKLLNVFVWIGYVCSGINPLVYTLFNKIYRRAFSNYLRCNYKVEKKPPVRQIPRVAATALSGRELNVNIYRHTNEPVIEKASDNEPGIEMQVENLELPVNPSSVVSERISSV
The experiment in a line: Displacement of [3H]DOI from human recombinant 5HT2C receptor expressed in HEK293 cells by scintillation counting. The experiment is classed as cell-based. The settings on record: in the assay text read “[125I]DOI” for “[3H]DOI”. The essentials: as §1

In experiment [3] the target is T1, 5-hydroxytryptamine receptor 2A. The experiment can be described thus: Activity at human 5HT2A receptor expressed in HEK293 cells assessed as [3H]inositol phosphate production by scintillation counting. The experiment is classed as functional, cell-based. The essentials: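 HEK-293 cells transiently transfected with a mutated, constitutively active h5-HT2A receptor, labeled 18 h with […] [3H]myoinositol in serum- and myoinositol-free DMEM. Then 3 h at 37 °C in HBSS with LiCl (10 mM final), pargyline and compound. Lysis with ice-cold 0.1 M formic acid; total [3H]IP separated on AG1-X8 resin and counted by scintillation. Inverse-agonist pIC50.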

Experiment [4] shares this target. The experiment in a line: Displacement of [125I]DOI from human recombinant 5HT2A receptor expressed in HEK293 cells by scintillation counting.
In experiment [5] the target is T2, 5-hydroxytryptamine receptor 2C. The experiment can be described thus: Displacement of [125I]DOI from human recombinant 5HT2C receptor expressed in HEK293 cells by scintillation counting.

Data on 24 compounds can be found in ChEMBL document CHEMBL1157565, “Discovery of 1-[3-(4-bromo-2-methyl-2h-pyrazol-3-yl)-4-methoxyphenyl]-3-(2,4-difluorophenyl)urea (nelotanserin) and related 5-hydroxytryptamine2A inverse agonists for the treatment of insomnia” (J Med Chem, 2010).

By Ki is commonly meant the dissociation constant of the complex between target and ligand, obtained from inhibition or displacement. Regarding `COc1ccc(NC(=O)Nc2ccc(OC)c(-c3c(Br)cnn3C)c2)cc1`, the Ki in experiment [1] was 0.501 nM; in experiment [2], 126 nM. For the same compound, in experiment [3] (read-out: pIC50 (converted)), the IC50 was 0.398 nM.
The matching figures for `Cn1ncc(Br)c1-c1cc(NC(=O)Nc2ccc(Cl)cc2)ccc1OCc1ccc(Cl)cc1`: 20 nM, 251 nM and 12.6 nM.
Consider `COc1ccc(NC(=O)Nc2cccc(C(F)(F)F)c2)cc1-c1c(Br)cnn1C`, for which the Ki in experiment [4] was 0.398 nM; in experiment [2] it was 15.8 nM. The IC50 in experiment [3] (read-out: pIC50 (converted)) is 0.398 nM.
In the case of `COc1ccc(NC(=O)Nc2ccc(F)c(F)c2)cc1-c1c(Cl)cnn1C`, the inhibition constant (Ki) is 0.251 nM in experiment [1] and 25.1 nM in experiment [2]. In addition, in experiment [3] (read-out: pIC50 (converted)), the IC50 was 0.501 nM.
The matching figures for `COc1ccc(NC(=O)Nc2ccc(Cl)cc2C(F)(F)F)cc1-c1c(Br)cnn1C`: 0.501 nM, 126 nM and 2.51 nM.
Consider `COc1ccc(NC(=O)Nc2ccc(Cl)cc2)cc1-c1ccnn1C`, for which the Ki in experiment [2] is 158 nM. In addition, in experiment [3] (read-out: pIC50 (converted)), the IC50 is 1 nM.
`Cn1ncc(Br)c1-c1cc(NC(=O)Nc2ccc(Cl)cc2)ccc1OC(F)(F)F`: the Ki is 0.794 nM in experiment [1] and 15.8 nM in experiment [2]. In experiment [3] (read-out: pIC50 (converted)), the IC50 was 15.8 nM.
For `COc1ccc(NC(=O)Nc2ccc(F)cc2)cc1-c1c(Br)cnn1C(C)C`, the Ki in experiment [5] is 3.98 nM; in experiment [1], 0.251 nM. The IC50 in experiment [3] (read-out: pIC50 (converted)) is 1 nM.
As to `COc1ccc(NC(=O)Nc2cccc(C#N)c2)cc1-c1c(Br)cnn1C`, the Ki in experiment [5] was 63.1 nM; in experiment [1], 0.501 nM. The IC50 in experiment [3] (read-out: pIC50 (converted)) was 6.31 nM.
Turning to `COc1ccc(NC(=O)Nc2cc(C(F)(F)F)cc(C(F)(F)F)c2)cc1-c1c(Cl)cnn1C`, the Ki was 63.1 nM in experiment [5] and 1 nM in experiment [1]. For the same compound, the IC50 in experiment [3] (read-out: pIC50 (converted)) was 3.98 nM.
`Cn1ncc(Br)c1-c1cccc(NC(=O)Nc2ccc(Cl)cc2)c1`: in experiment [3], the IC50 is 19 nM.
In the case of `CCOc1ccc(NC(=O)Nc2ccc(Cl)cc2)cc1-c1c(Br)cnn1C`, the figures for the Ki in experiment [1] and in experiment [2] were 0.251 nM and 2 nM, respectively.
Turning to `COc1ccc(NC(=O)Nc2ccccc2F)cc1-c1c(Br)cnn1C`, the inhibition constant (Ki) in experiment [5] is 398 nM; in experiment [1], 1 nM.
Turning to `Cn1ncc(Br)c1-c1cc(NC(=O)Nc2ccc(Cl)cc2)ccc1O`, the results for the Ki in experiment [4] and in experiment [2] were 0.398 nM and 50.1 nM, respectively.
In the case of `COc1ccc(NC(=O)Nc2cccc(Cl)c2)cc1-c1c(Br)cnn1C`, the Ki in experiment [1] is 0.251 nM; in experiment [2] it was 15.8 nM. Also, in experiment [3] (read-out: pIC50 (converted)), the IC50 was 0.398 nM.
`COc1ccc(NC(=O)Nc2ccc(F)c(F)c2)cc1-c1c(F)cnn1C`: the inhibitory constant (Ki) was 398 nM in experiment [5] and 1.26 nM in experiment [1]. Also, the IC50 in experiment [3] (read-out: pIC50 (converted)) was 2.51 nM.
For `COc1ccc(NC(=O)Nc2cc(F)cc(F)c2)cc1-c1c(Br)cnn1C`, the Ki in experiment [4] is 0.316 nM; in experiment [2] it was 15.8 nM. For the same compound, the IC50 in experiment [3] (read-out: pIC50 (converted)) was 1.26 nM.
On to `COc1ccc(NC(=O)Nc2ccc(Cl)cc2)cc1-c1c(Br)cnn1C(C)C`, for which the Ki is 0.501 nM in experiment [1] and 2.51 nM in experiment [2]. Also, the IC50 in experiment [3] (read-out: pIC50 (converted)) was 1.26 nM.
Consider `Cn1ncc(Br)c1-c1cccc(NC(=O)Nc2ccc(OC(F)(F)F)cc2)c1`, for which the IC50 in experiment [3] worked out at 120 nM.
With `COc1ccc(NC(=O)Nc2cccc(C(C)=O)c2)cc1-c1c(Br)cnn1C`, the Ki is 2.51 nM in experiment [1] and 251 nM in experiment [2]. Besides, in experiment [3] (read-out: pIC50 (converted)), the IC50 is 3.98 nM.
On to `COc1ccc(NC(=O)Nc2ccc(Br)cc2)cc1-c1c(Br)cnn1C`, for which the Ki in experiment [5] was 3.98 nM; in experiment [1], 0.251 nM. For the same compound, the IC50 in experiment [3] (read-out: pIC50 (converted)) is 0.501 nM.
The matching figures for `COc1ccc(NC(=O)Nc2ccc(N(C)C)cc2)cc1-c1c(Br)cnn1C`: 398 nM, 1.58 nM and 50.1 nM.
For `COc1ccc(NC(=O)Nc2ccc(Cl)cc2Cl)cc1-c1c(Br)cnn1C`, the Ki was 0.2 nM in experiment [1] and 25.1 nM in experiment [2]. The IC50 in experiment [3] (read-out: pIC50 (converted)) is 1.26 nM.
`Cn1ncc(Br)c1-c1cc(NC(=O)Nc2ccc(Cl)cc2)ccc1OCc1ccccc1`: the figures for the Ki in experiment [1] and in experiment [2] were 5.01 nM and 158 nM, respectively. The IC50 in experiment [3] (read-out: pIC50 (converted)) is 7.94 nM.
